Test results reported in ChEMBL document CHEMBL2331506, “Design, synthesis, antiviral and cytostatic evaluation of novel isoxazolidine nucleotide analogues with a carbamoyl linker” (Bioorg Med Chem, 2013).
Calls of active or inactive are those of the source. The rule behind the calls is not given here.

Key:
MDCK = test: Cytotoxicity against dog MDCK cells assessed as alteration of cell morphology up to 100 uM by microscopic analysis; assay type: cell-based, Canis lupus familiaris
Method in brief: (§1)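 Uninfected host-cell cultures were exposed to compound and examined by microscopy. Cytotoxicity was expressed as the minimum cytotoxic concentration (MCC) causing a microscopically detectable alteration of normal cell morphology.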

[1] = Cytotoxicity against cat CRFK cells assessed as alteration of cell morphology up to 100 uM by microscopic analysis; assay type: cell-based, Felis catus; method in brief: as §1
Vero = test: Cytotoxicity against african green monkey Vero cells assessed as alteration of cell morphology up to 100 uM by microscopic analysis; assay type: cell-based; conditions: chlorocebus sabaeus; method in brief: as §1
HeLa = test: Cytotoxicity against human HeLa cells assessed as alteration of cell morphology up to 100 uM by microscopic analysis; assay type: cell-based; method in brief: as §1
HEL = test: Cytotoxicity against human HEL cells assessed as alteration of cell morphology up to 100 uM by microscopic analysis; assay type: cell-based; method in brief: as §1
[2] = test system: Human immunodeficiency virus 2; test: Antiviral activity against Human immunodeficiency virus 2 ROD infected in human CEM cells assessed as reduction of virus-induced giant cell formation at 250 uM after 4 to 5 days; assay type: functional, organism-based; conditions: CCRF-CEM
Method in brief: (§2)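 CEM cells at 3 × 10^5 cells/mL were infected with HIV at 100 CCID50 per mL in the presence of compound dilutions. They were held 4–5 days at 37 °C in humidified CO2. Syncytium (giant cell) formation was scored microscopically, and EC50 was taken as the concentration inhibiting giant cell formation by 50%.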

[3] = test system: Human immunodeficiency virus 1; test: Antiviral activity against Human immunodeficiency virus 1 3B infected in human CEM cells assessed as reduction of virus-induced giant cell formation at 250 uM after 4 to 5 days; assay type: functional, organism-based; conditions: CCRF-CEM; method in brief: as §2
Feline coronavirus = test: Antiviral activity against Feline coronavirus infected in cat CRFK cells assessed as reduction of virus-induced cytopathogenicity at 250 uM; assay type: functional, organism-based
Felid alphaherpesvirus 1 = test: Antiviral activity against Feline herpes virus infected in cat CRFK cells assessed as reduction of virus-induced cytopathogenicity at 250 uM; assay type: functional, organism-based
Influenza B virus = test: Antiviral activity against Influenza B virus infected in dog MDCK cells assessed as reduction of virus-induced cytopathogenicity at 250 uM; assay type: functional, organism-based
Method in brief: (§3)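 Confluent cell monolayers were infected with 100 CCID50 of virus while exposed to varying compound concentrations. Cytopathicity was scored once it was complete in untreated infected controls. EC50 was taken as the concentration that reduced virus-induced cytopathogenicity by 50%.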

Influenza A virus [4] = test: Antiviral activity against Influenza A virus H3N2 infected in dog MDCK cells assessed as reduction of virus-induced cytopathogenicity at 250 uM; assay type: functional, organism-based; method in brief: as §3
Influenza A virus [5] = test: Antiviral activity against Influenza A virus H1N1 infected in dog MDCK cells assessed as reduction of virus-induced cytopathogenicity at 250 uM; assay type: functional, organism-based; method in brief: as §3
Punta Toro virus = test: Antiviral activity against Punta Toro virus infected in african green monkey Vero cells assessed as reduction of virus-induced cytopathogenicity at 250 uM; assay type: functional, organism-based
Method in brief: (§4)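 Confluent monolayers (HEL fibroblasts, Vero, or HeLa cells as listed) were infected with 100 CCID50 of virus in the presence of varying compound concentrations. Virus-induced cytopathicity or plaque formation was scored once cytopathicity was complete in untreated infected controls. EC50 was taken as the concentration reducing cytopathogenicity or plaque formation by 50%.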

Sindbis virus = test: Antiviral activity against Sindbis virus infected in african green monkey Vero cells assessed as reduction of virus-induced cytopathogenicity at 250 uM; assay type: functional, organism-based; method in brief: as §4
Coxsackievirus B4 = test: Antiviral activity against Coxsackievirus B4 infected in african green monkey Vero cells assessed as reduction of virus-induced cytopathogenicity at 250 uM; assay type: functional, organism-based; method in brief: as §4
[6] = test system: Mammalian orthoreovirus 1; test: Antiviral activity against Reovirus 1 infected in african green monkey Vero cells assessed as reduction of virus-induced cytopathogenicity at 250 uM; assay type: functional, organism-based; method in brief: as §4
Human respirovirus 3 = test: Antiviral activity against Parainfluenza virus 3 infected in african green monkey Vero cells assessed as reduction of virus-induced cytopathogenicity at 250 uM; assay type: functional, organism-based; method in brief: as §4
[7] = test system: Respiratory syncytial virus; test: Antiviral activity against Respiratory syncytial virus long infected in human HeLa cells assessed as reduction of virus-induced cytopathogenicity at 250 uM; assay type: functional, organism-based; method in brief: as §4
[8] = test system: Vesicular stomatitis virus; test: Antiviral activity against Vesicular stomatitis virus infected in human HeLa cells assessed as reduction of virus-induced cytopathogenicity at 250 uM; assay type: functional, organism-based; method in brief: as §3
Human alphaherpesvirus 1 [9] = test: Antiviral activity against thymidine kinase-deficient, ACV-resistant Herpes simplex virus 1 KOS infected in human HEL cells assessed as reduction of virus-induced cytopathogenicity at 250 uM; assay type: functional, organism-based; method in brief: as §3
[10] = test system: Vesicular stomatitis virus; test: Antiviral activity against Vesicular stomatitis virus infected in human HEL cells assessed as reduction of virus-induced cytopathogenicity at 250 uM; assay type: functional, organism-based; method in brief: as §3
Human alphaherpesvirus 2 = test: Antiviral activity against Herpes simplex virus 2 G infected in human HEL cells assessed as reduction of virus-induced cytopathogenicity at 250 uM; assay type: functional, organism-based; conditions: strain G; method in brief: as §4
Human alphaherpesvirus 1 [11] = test: Antiviral activity against Herpes simplex virus 1 KOS infected in human HEL cells assessed as reduction of virus-induced cytopathogenicity at 250 uM; assay type: functional, organism-based; method in brief: as §4

Row | Structure (SMILES) | Activity (MDCK) | Activity [1] | Activity (Vero) | Activity (HeLa) | Activity (HEL) | inhibition [2] | inhibition [3] | inhibition (Feline coronavirus) | inhibition (Felid alphaherpesvirus 1) | inhibition (Influenza B virus) | inhibition (Influenza A virus [4]) | inhibition (Influenza A virus [5]) | inhibition (Punta Toro virus) | inhibition (Sindbis virus) | inhibition (Coxsackievirus B4) | inhibition [6] | inhibition (Human respirovirus 3) | inhibition [7] | inhibition [8] | inhibition (Human alphaherpesvirus 1 [9]) | other results
1 | CCOP(=O)(OCC)[C@@H]1C[C@H](C(=O)Nc2ccc(OC)c(OC)c2)ON1C (mixture of isomers) | Non-toxic | Non-toxic | Non-toxic | Non-toxic | Non-toxic | inactive | inactive | inactive | inactive | inactive | inactive | inactive | inactive | inactive | inactive | inactive | inactive | inactive | inactive | inactive | inhibition [10]: inactive; inhibition (Human alphaherpesvirus 2): inactive; inhibition (Human alphaherpesvirus 1 [11]): inactive
2 | CCOP(=O)(OCC)[C@H]1C[C@H](C(=O)Nc2cccc(C#N)c2)ON1C (racemic) | Non-toxic | Non-toxic | Non-toxic | Non-toxic | Non-toxic | inactive | inactive | inactive | inactive | inactive | inactive | inactive | inactive | inactive | inactive | inactive | inactive | inactive | inactive | inactive | inhibition [10]: inactive; inhibition (Human alphaherpesvirus 2): inactive; inhibition (Human alphaherpesvirus 1 [11]): inactive
3 | CCOP(=O)(OCC)[C@@H]1C[C@H](C(=O)Nc2ccc([N+](=O)[O-])cc2)ON1C (racemic) | Non-toxic | Non-toxic | Non-toxic | Non-toxic | Non-toxic | inactive | inactive | inactive | inactive | inactive | inactive | inactive | inactive | inactive | inactive | inactive | inactive | inactive | inactive | inactive | inhibition [10]: inactive; inhibition (Human alphaherpesvirus 2): inactive; inhibition (Human alphaherpesvirus 1 [11]): inactive
4 | CCOP(=O)(OCC)[C@@H]1C[C@@H](C(=O)Nc2ccccc2Cl)ON1C (racemic) | Non-toxic | Non-toxic | Non-toxic | Non-toxic | Non-toxic | inactive | inactive | inactive | inactive | inactive | inactive | inactive | inactive | inactive | inactive | inactive | inactive | inactive | inactive | inactive | inhibition [10]: inactive; inhibition (Human alphaherpesvirus 2): inactive; inhibition (Human alphaherpesvirus 1 [11]): inactive
5 | CCOP(=O)(OCC)[C@@H]1C[C@H](C(=O)Nc2cc(OC)cc(OC)c2)ON1C (mixture of isomers) | Non-toxic | Non-toxic | Non-toxic | Non-toxic | Non-toxic | inactive | inactive | inactive | inactive | inactive | inactive | inactive | inactive | inactive | inactive | inactive | inactive | inactive | inactive | inactive | inhibition [10]: inactive; inhibition (Human alphaherpesvirus 2): inactive; inhibition (Human alphaherpesvirus 1 [11]): inactive
6 | CCOP(=O)(OCC)[C@@H]1C[C@H](C(=O)Nc2ccc(Br)cc2)ON1C (mixture of isomers) | Non-toxic | Non-toxic | Non-toxic | Non-toxic | Non-toxic | inactive | inactive | inactive | inactive | inactive | inactive | inactive | inactive | inactive | inactive | inactive | inactive | inactive | inactive | inactive | inhibition [10]: inactive; inhibition (Human alphaherpesvirus 2): inactive; inhibition (Human alphaherpesvirus 1 [11]): inactive
7 | CCOP(=O)(OCC)[C@H]1C[C@H](C(=O)Nc2cc(OC)c(OC)c(OC)c2)ON1C (mixture of isomers) | Non-toxic | Non-toxic | Non-toxic | Non-toxic | Non-toxic | inactive | inactive | inactive | inactive | inactive | inactive | inactive | inactive | inactive | inactive | inactive | inactive | inactive | inactive | inactive | inhibition [10]: inactive; inhibition (Human alphaherpesvirus 2): inactive; inhibition (Human alphaherpesvirus 1 [11]): inactive
8 | CCOP(=O)(OCC)[C@H]1C[C@H](C(=O)Nc2cccc(C)c2)ON1C (racemic) | Non-toxic | Non-toxic | Non-toxic | Non-toxic | Non-toxic | inactive | inactive | inactive | inactive | inactive | inactive | inactive | inactive | inactive | inactive | inactive | inactive | inactive | inactive | inactive | inhibition [10]: inactive; inhibition (Human alphaherpesvirus 2): inactive; inhibition (Human alphaherpesvirus 1 [11]): inactive
